Laboratory results from ChEMBL document CHEMBL1128499, “Bisimidazoacridones and related compounds: new antineoplastic agents with high selectivity against colon tumors” (1995).

Assays:
Type in all cases: functional
Details in all cases: Homo sapiens
HCC 2998 = test: The concentration of compound required for 50% cell growth inhibition which was expressed in logarithmic form was measured on HCC2998 cell lines of colon cancer
In short: (§1)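 NCI 60-cell-line screen, sulforhodamine B assay. Cells grown in RPMI 1640 with 5% fetal bovine serum and 2 mM L-glutamine, seeded at 5000 to 40 000 cells/well, and incubated 24 h before drug. Drug exposure lasted 48 h. Cells were then TCA-fixed, stained with 0.4% (w/v) SRB in 1% acetic acid, and the stain solubilized in 10 mM Tris base for absorbance reading. GI50 taken from dose-response curves.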

RPMI-8226 = test: The concentration of compound required for 50% cell growth inhibition which was expressed in logarithmic form was measured on RPMI-8226 cell lines of Leukemia; in short: as §1
SK-MEL-28 = test: The concentration of compound required for 50% cell growth inhibition which was expressed in logarithmic form was measured on SK-MEL-28 cell lines of Melanoma; in short: as §1
KM12 = test: The concentration of compound required for 50% cell growth inhibition which was expressed in logarithmic form was measured on KM12 cell lines of colon cancer; in short: as §1
SK-MEL-2 = test: The concentration of compound required for 50% cell growth inhibition which was expressed in logarithmic form was measured on SK-MEL-2 cell lines of Melanoma; in short: as §1
COLO 205 = test: The concentration of compound required for 50% cell growth inhibition which was expressed in logarithmic form was measured on COLO 205 cell lines of colon cancer; in short: as §1
Malme-3M = test: The concentration of compound required for 50% cell growth inhibition which was expressed in logarithmic form was measured on MALME-3M cell lines of Melanoma; in short: as §1
SK-MEL-5 = test: The concentration of compound required for 50% cell growth inhibition which was expressed in logarithmic form was measured on SK-MEL-5 cell lines of Melanoma; in short: as §1
UACC-257 = test: The concentration of compound required for 50% cell growth inhibition which was expressed in logarithmic form was measured on UACC-257 cell lines of Melanoma; in short: as §1
HCT-116 = test: The concentration of compound required for 50% cell growth inhibition which was expressed in logarithmic form was measured on […] cell lines of colon cancer; in short: as §1
CCRF-CEM = test: The concentration of compound required for 50% cell growth inhibition which was expressed in logarithmic form was measured on CCRF-CEM cell lines of Leukemia; in short: as §1
HT-29 = test: The concentration of compound required for 50% cell growth inhibition which was expressed in logarithmic form was measured on HT-29 cell lines of colon cancer; in short: as §1
HCT-15 = test: The concentration of compound required for 50% cell growth inhibition which was expressed in logarithmic form was measured on HCT-15 cell lines of colon cancer; in short: as §1
M14 = test: The concentration of compound required for 50% cell growth inhibition which was expressed in logarithmic form was measured on M14 cell lines of Melanoma; in short: as §1
MOLT-4 = test: The concentration of compound required for 50% cell growth inhibition which was expressed in logarithmic form was measured on MOLT-4 cell lines of Leukemia; in short: as §1
HL-60 = test: The concentration of compound required for 50% cell growth inhibition which was expressed in logarithmic form was measured on HL-60(TB) cell lines of Leukemia
In short: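 NCI 60-line screen, sulforhodamine B read-out. Lines grown in RPMI 1640 with 5% fetal bovine serum and 2 mM L-glutamine, seeded at 5000–40 000 cells/well and left 24 h before drug. Drug exposure 48 h, then TCA fixation, 0.4% (w/v) SRB staining in 1% acetic acid, solubilization in 10 mM unbuffered Tris base and absorbance reading. GI50 reported as log value.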

UACC-62 = test: The concentration of compound required for 50% cell growth inhibition which was expressed in logarithmic form was measured on UACC-62 cell lines of Melanoma; in short: as §1
SW-620 = test: The concentration of compound required for 50% cell growth inhibition which was expressed in logarithmic form was measured on SW-620 cell lines of colon cancer; in short: as §1
K562 = test: The concentration of compound required for 50% cell growth inhibition which was expressed in logarithmic form was measured on K-562 cell lines of Leukemia; in short: as §1

Row | SMILES | GI50 (HCC 2998) | GI50 (RPMI-8226) | GI50 (SK-MEL-28) | GI50 (KM12) | GI50 (SK-MEL-2) | GI50 (COLO 205) | GI50 (Malme-3M) | GI50 (SK-MEL-5) | GI50 (UACC-257) | GI50 (HCT-116) | GI50 (CCRF-CEM) | GI50 (HT-29) | GI50 (HCT-15) | GI50 (M14) | GI50 (MOLT-4) | GI50 (HL-60) | GI50 (UACC-62) | GI50 (SW-620) | GI50 (K562)
1 | CN(CCNc1ccc2ncn3c4ccccc4c(=O)c1c23)CCNc1ccc2ncn3c4ccccc4c(=O)c1c23 | 25100 nM | 28200 nM | 2820 nM | 2690 nM | 27500 nM | 22400 nM | 13200 nM | 5890 nM | 8130 nM | 2240 nM | 95500 nM | 4370 nM | 27500 nM | 4070 nM | 58900 nM | > 100000 nM | 21900 nM | 11200 nM | 28200 nM
2 | CN(CCCNc1ccc2ncn3c4ccccc4c(=O)c1c23)CCCNc1ccc2ncn3c4ccc(C(C)(C)C)cc4c(=O)c1c23 | 1700 nM | 2880 nM | 1820 nM | 1550 nM | 1580 nM | 1740 nM | 1740 nM | 1700 nM | 1450 nM | 1230 nM | 6920 nM | 1580 nM | 1780 nM | 2040 nM | 3090 nM | 4790 nM | 1910 nM | 1290 nM | 724 nM
3 | CN(CCCNc1ccc2ncn3c4ccccc4c(=O)c1c23)CCCNc1ccc2nnn3c4ccccc4c(=O)c1c23 |  |  | 44700 nM | 30.9 nM | 51300 nM | 372 nM | 12000 nM | 17000 nM | > 100000 nM | < 10 nM | 5010 nM | < 10 nM | 47.9 nM | > 100000 nM | > 100000 nM | 10200 nM | 38000 nM | < 10 nM | 17800 nM
4 | CN(CCCN)CCCNc1ccc2ncn3c4ccccc4c(=O)c1c23 | 1350 nM | 1150 nM | 1550 nM | 1070 nM | 1450 nM | 1150 nM | 1620 nM | 1550 nM | 1780 nM | 661 nM | 347 nM | 631 nM | 3470 nM | 1780 nM | 355 nM | 282 nM | 1620 nM | 631 nM | 813 nM
5 | CN(CCCNc1ccc2ncn3c4ccccc4c(=O)c1c23)CCCNc1ccc2ncn3c4ccccc4c(=O)c1c23 | 93.3 nM | 145 nM | > 100000 nM | 295 nM | 13800 nM | 501 nM | 776 nM | 12900 nM | > 100000 nM | < 10 nM | < 10 nM | 16.6 nM | 316 nM | > 100000 nM | < 10 nM | 44.7 nM | 8130 nM | < 10 nM | < 10 nM
